Experimental data from ChEMBL document CHEMBL4130411, “Arylthiazole antibiotics targeting intracellular methicillin-resistant Staphylococcus aureus (MRSA) that interfere with bacterial cell wall synthesis” (Eur J Med Chem, 2017).
In brackets after ≈: the same amount, converted by molar mass. Activity calls are given as the source filed them. The calls are words filed in the database; no cut-off is given here.

Columns and labels:
[1] = system: J774; assay: Cytotoxicity against mouse J774 cells assessed as reduction in cell viability up to 16 ug/ml after 2 hrs by MTS assay; format: cell-based; details: j774, 2 h
Procedure, shortened: (§1)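 Cells were HaCaT keratinocytes or J774 murine macrophages, grown in DMEM with 10% FBS at 37 °C, 5% CO2. They were exposed in triplicate to 8, 16, 32 and 64 µg/mL for 2 h, with DMSO-matched controls. MTS was then added for 4 h and absorbance read at 490 nm. Viability is expressed as % of DMSO-treated cells, mean ± SD.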

[2] = Selectivity ratio of cytotoxicity against human HaCaT cells to MIC for methicillin-resistant Staphylococcus aureus NRS123 (USA400); format: toxicity, cell-based
[3] = system: Staphylococcus aureus; assay: Bactericidal activity against methicillin-resistant Staphylococcus aureus USA200 NRS383 incubated for 20 hrs followed by replating on tryptic soy agar plates and further incubated for 18 hrs by broth microdilution assay; format: functional
[4] = Selectivity ratio of cytotoxicity against human HaCaT cells to MIC for methicillin-resistant Staphylococcus aureus USA300 NRS384; format: toxicity, cell-based
[5] = system: Staphylococcus aureus; assay: Antibacterial activity against methicillin-resistant Staphylococcus aureus USA300 NRS384 after 20 hrs by broth microdilution assay; format: functional; details: USA300 NRS384, 20 h
[6] = system: Staphylococcus aureus; assay: Selectivity ratio of MBC99.9 for methicillin-resistant Staphylococcus aureus USA100 NRS382 to MIC for methicillin-resistant Staphylococcus aureus USA100 NRS382; format: functional
[7] = system: Staphylococcus aureus; assay: Bactericidal activity against vancomycin-resistant Staphylococcus aureus isolate 4 incubated for 20 hrs followed by replating on tryptic soy agar plates and further incubated for 18 hrs by broth microdilution assay; format: functional
[8] = Half life in human liver microsomes in presence of NADPH by LC-MS/MS analysis; format: ADME, microsome; details: microsomes
Procedure, shortened: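 Human liver microsomal protein was incubated in duplicate at 37 °C in 100 mM potassium phosphate, 2 mM NADPH, 3 mM MgCl2, pH 7.4. Samples were taken at 0, 10, 20, 40 and 60 min and stopped with ice-cold methanol containing an internal standard. Half-life was derived from depletion. CLint = ln(2)/(T1/2 × microsomal protein concentration).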

[9] = system: Staphylococcus aureus; assay: Bactericidal activity against methicillin-resistant Staphylococcus aureus NRS123 (USA400) assessed as time required for complete bacterial elimination by time-kill assay; format: functional
[10] = Half life in human liver microsomes in absence of NADPH by LC-MS/MS analysis; format: ADME, microsome
Procedure, shortened: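 Human liver microsomes were incubated in duplicate at 37 °C in 100 mM potassium phosphate with 3 mM MgCl2, pH 7.4, without NADPH to detect NADPH-free degradation. Aliquots were taken at 0, 10, 20, 40 and 60 min and quenched in ice-cold methanol containing an internal standard, then held at least 10 min at -20 °C before water was added. Half-life was taken from compound depletion.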

[11] = system: HaCaT; assay: Cytotoxicity against human HaCaT cells assessed as reduction in cell viability up to 32 ug/ml after 2 hrs by MTS assay; format: cell-based; procedure, shortened: as §1
[12] = Selectivity ratio of cytotoxicity against human HaCaT cells to MIC for methicillin-resistant Staphylococcus aureus USA100 NRS382; format: toxicity, cell-based
[13] = system: Bacillus subtilis; assay: Inhibition of cell wall biosynthesis in Bacillus subtilis assessed as induction of small bulges formation at 3.5 ug/ml incubated for 2 hrs in presence of osmotic stabilising agent MSM by FM-4-64 staining based assay; format: functional, organism-based
Procedure, shortened: (§2)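 B. subtilis grown in LB at 37 °C to OD600 ~0.2, then treated with or without the osmotic stabiliser MSM for 2 h; stained with FM 4-64 (1 µg/mL, membranes), DAPI (1 µg/mL, DNA) and SYTOX Green (1 µg/mL, lysis); imaged by deconvolution fluorescence microscopy.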

[14] = system: Staphylococcus aureus; assay: Selectivity ratio of MBC99.9 for methicillin-resistant Staphylococcus aureus USA300 NRS384 to MIC for methicillin-resistant Staphylococcus aureus USA300 NRS384; format: functional
[15] = system: Staphylococcus aureus; assay: Antibacterial activity against methicillin-resistant Staphylococcus aureus NRS123 (USA400) infected in mouse J774 cells assessed as reduction in bacterial colony forming units at 16 ug/ml after 4 hrs; format: functional, organism-based
Procedure, shortened: (§3)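 J774 macrophages in DMEM + 10% FBS, 37 °C, 5% CO2, infected with USA400 at MOI ~100:1; after 1 h, gentamicin (50 µg/mL) wash; agent at 16 µg/mL in triplicate; at time point, gentamicin wash, lysis in 0.1% Triton X-100, serial dilution, TSA plating 18-22 h at 37 °C; % CFU/mL reduction versus untreated; t-test.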

[16] = Selectivity ratio of cytotoxicity against human HaCaT cells to MIC for Staphylococcus aureus RN4220 NRS107; format: toxicity, cell-based
[17] = system: Staphylococcus aureus; assay: Bactericidal activity against methicillin-resistant Staphylococcus aureus USA100 NRS382 incubated for 20 hrs followed by replating on tryptic soy agar plates and further incubated for 18 hrs by broth microdilution assay; format: functional
[18] = system: Staphylococcus aureus; assay: Antibacterial activity against vancomycin-resistant Staphylococcus aureus isolate 4 after 20 hrs by broth microdilution assay; format: functional; details: isolate 4, 20 h
[19] = system: Staphylococcus aureus; assay: Bactericidal activity against methicillin-resistant Staphylococcus aureus USA300 NRS384 incubated for 20 hrs followed by replating on tryptic soy agar plates and further incubated for 18 hrs by broth microdilution assay; format: functional
[20] = Selectivity ratio of cytotoxicity against human HaCaT cells to MIC for methicillin-resistant Staphylococcus aureus USA200 NRS383; format: toxicity, cell-based
[21] = system: Staphylococcus aureus; assay: Selectivity ratio of MBC99.9 for methicillin-resistant Staphylococcus aureus USA200 NRS383 to MIC for methicillin-resistant Staphylococcus aureus USA200 NRS383; format: functional
[22] = system: Staphylococcus aureus; assay: Selectivity ratio of MBC99.9 for Staphylococcus aureus RN4220 NRS107 to MIC for Staphylococcus aureus RN4220 NRS107; format: functional
[23] = system: Staphylococcus aureus; assay: Inhibition of cell wall synthesis in Staphylococcus aureus RN4220 NRS107 assessed as UDP-N-acetylmuramyl pentapeptide formation at 10 times MIC incubated for 30 mins by HPLC-MS analysis; format: functional, organism-based
[24] = system: Staphylococcus aureus; assay: Bactericidal activity against methicillin-resistant Staphylococcus aureus NRS123 (USA400) incubated for 20 hrs followed by replating on tryptic soy agar plates and further incubated for 18 hrs by broth microdilution assay; format: functional
[25] = system: Staphylococcus aureus; assay: Selectivity ratio of MBC99.9 for methicillin-resistant Staphylococcus aureus NRS123 (USA400) to MIC for methicillin-resistant Staphylococcus aureus NRS123 (USA400); format: functional
[26] = system: Staphylococcus aureus; assay: Antibacterial activity against vancomycin-resistant Staphylococcus aureus isolate 10 after 20 hrs by broth microdilution assay; format: functional; details: isolate 10, 20 h
[27] = system: Bacillus subtilis; assay: Inhibition of cell wall biosynthesis in Bacillus subtilis at 4 times MIC incubated for 2 hrs by SYTOX Green staining-based assay
[28] = system: Staphylococcus aureus; assay: Bactericidal activity against Staphylococcus aureus RN4220 NRS107 incubated for 20 hrs followed by replating on tryptic soy agar plates and further incubated for 18 hrs by broth microdilution assay; format: functional
[29] = system: Staphylococcus aureus; assay: Potentiation of vancomycin-induced antibacterial activity against vancomycin-resistant Staphylococcus aureus isolate 10 assessed as reduction in vancomycin MIC after 20 to 22 hrs by broth microdilution assay relative to vancomycin alone; format: functional
[30] = system: Staphylococcus aureus; assay: Antibacterial activity against methicillin-resistant Staphylococcus aureus USA300 NRS384 infected in Caenorhabditis elegans AU37 assessed as reduction in bacterial burden at 20 ug/ml after 18 hrs by microscopic analysis; format: functional; set-up: scale not given: the % may be the effect or the level left
[31] = system: Staphylococcus aureus; assay: Antibacterial activity against methicillin-resistant Staphylococcus aureus USA300 NRS384 infected in Caenorhabditis elegans AU37 assessed as reduction in bacterial burden at 20 ug/ml after 18 hrs by microscopic analysis relative to vancomycin; format: functional
[32] = system: Staphylococcus aureus; assay: Antibacterial activity against methicillin-resistant Staphylococcus aureus NRS123 (USA400) infected in mouse J774 cells assessed as reduction in bacterial colony forming units at 16 ug/ml after 24 hrs relative to control; format: functional; set-up: scale not given: the % may be the effect or the level left; procedure, shortened: as §3
[33] = system: Bacillus subtilis; assay: Inhibition of cell wall biosynthesis in Bacillus subtilis assessed as induction of formation of misshapen cells at 3.5 ug/ml incubated for 2 hrs in presence of osmotic stabilising agent MSM by FM-4-64 staining based assay; format: functional, organism-based; procedure, shortened: as §2
[34] = system: Staphylococcus aureus; assay: Potentiation of vancomycin-induced antibacterial activity against vancomycin-resistant Staphylococcus aureus isolate 10 assessed as vancomycin MIC after 20 to 22 hrs by broth microdilution assay (reference value: […]); format: functional
[35] = system: Staphylococcus aureus; assay: Bactericidal activity against vancomycin-resistant Staphylococcus aureus isolate 10 incubated for 20 hrs followed by replating on tryptic soy agar plates and further incubated for 18 hrs by broth microdilution assay; format: functional
Procedure, shortened: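 From MIC wells without visible growth, an aliquot was spotted onto Tryptic soy agar and incubated at 37 °C for at least 18 h; MBC = lowest concentration inhibiting 99.9% of bacterial growth.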

## Cc1nc(-c2ccc3ccccc3c2)sc1-c1cnc(NC(=N)N)s1
[1]
  Activity: Non-Toxic
[2]
  selectivity ratio: 4 to 16
[3]
  MBC: 2 µg/mL (≈ 5.47 µM)
[4]
  selectivity ratio: 4 to 16
[5]
  MIC: 4 µg/mL (≈ 10.9 µM)
[6]
  selectivity ratio: 2
[7]
  MBC: 4 µg/mL (≈ 10.9 µM)
[8]
  t1/2: 2.23 h
[9]
  Time: <=4 hr
[10]
  t1/2: > 4 h
[11]
  Activity: Non-Toxic
[12]
  selectivity ratio: 4 to 16
[13]
  inhibition: Active
[14]
  selectivity ratio: 1
[15]
  Activity: inactive
[16]
  selectivity ratio: 4 to 16
[17]
  MBC: 2 µg/mL (≈ 5.47 µM)
[18]
  MIC: 4 µg/mL (≈ 10.9 µM)
[19]
  MBC: 4 µg/mL (≈ 10.9 µM)
[20]
  selectivity ratio: 4 to 16
[21]
  selectivity ratio: 1
[22]
  selectivity ratio: 2
[23]
  inhibition: Active
[24]
  MBC: 4 µg/mL (≈ 10.9 µM)
[25]
  selectivity ratio: 2
[26]
  MIC: 4 µg/mL (≈ 10.9 µM)
[27]
  inhibition: Active
[28]
  MBC: 4 µg/mL (≈ 10.9 µM)
[29]
  fold change (FC): 512
[30]
  Activity: 30%
[31]
  fold change (FC): 3
[32]
  Activity: 81%
[33]
  inhibition: Active
[34]
  MIC: 1 µg/mL
[35]
  MBC: 4 µg/mL (≈ 10.9 µM)
